In ChEMBL document CHEMBL2062453, “Lead optimization through VLAK protocol: new annelated pyrrolo-pyrimidine derivatives as antitumor agents” (2012):

How the values were obtained:
Format in all cases: functional
UACC-62 = experiment: Cytotoxicity against human UACC62 cells after 48 hrs by SRB assay; settings: UACC-62, 48 h; for TGI: read-out: pTGI (converted)
Outline: (§1)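 NCI 60-panel five-dose screen. Cells in RPMI 1640 with 5% FBS and 2 mM glutamine, plated at 5000–40,000 cells/well and preincubated 24 h at 37 °C under 5% CO2. Five 10-fold or half-log dilutions were added from a DMSO stock for 48 h. Cells were TCA-fixed (SR settled cells: 16% final), SRB-stained and read at 515 nm. GI50 was taken where (Ti−Tz)/(C−Tz)×100 = 50.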

MDA-MB-231 = experiment: Cytotoxicity against human MDA-MB-231 cells after 48 hrs by SRB assay; settings: MDA-MB-231, 48 h; for TGI: read-out: pTGI (converted)
Outline: (§2)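 NCI 60-cell five-dose screen. Cells grown in RPMI 1640 with 5% FBS and 2 mM glutamine, plated at 5000–40,000 cells/well, and preincubated 24 h at 37 °C in 5% CO2. Time-zero plates fixed with TCA. Five serial dilutions of DMSO stock added, then 48 h exposure. TCA fixation, 0.4% SRB staining, absorbance read at 515 nm. GI50 from [(Ti−Tz)/(C−Tz)]×100 = 50.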

ACHN = experiment: Cytotoxicity against human ACHN cells after 48 hrs by SRB assay; settings: for CC50: read-out: pLC50 (the source's name) (converted); for TGI: read-out: pTGI (converted); outline: as §2
U-251 = experiment: Cytotoxicity against human U251 cells after 48 hrs by SRB assay; settings: U-251, 48 h; for TGI: read-out: pTGI (converted); outline: as §1
SK-MEL-5 = experiment: Cytotoxicity against human SK-MEL-5 cells after 48 hrs by SRB assay; settings: SK-MEL-5, 48 h; for TGI: read-out: pTGI (converted)
Outline: (§3)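 Five-dose screen, 10-fold or ½-log dilutions, compound stock in DMSO. Cells were in RPMI 1640 with 5% FBS and 2 mM glutamine at 5000–40,000 cells/well, preincubated 24 h, 37 °C, 5% CO₂, with a time-zero plate TCA-fixed. After 48 h drug exposure, cells were TCA-fixed and stained with 0.4% SRB, read at 515 nm. GI50, TGI and LC50 were derived from time-zero, control and test absorbances.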

DU-145 = experiment: Cytotoxicity against human DU145 cells after 48 hrs by SRB assay; settings: DU-145, 48 h; for TGI: read-out: pTGI (converted); outline: as §2
NCI-H23 = experiment: Cytotoxicity against human NCI-H23 cells after 48 hrs by SRB assay; settings: NCI-H23, 48 h; for TGI: read-out: pTGI (converted); outline: as §3
NCI-H460 = experiment: Cytotoxicity against human NCI-H460 cells after 48 hrs by SRB assay; settings: NCI-H460, 48 h; for TGI: read-out: pTGI (converted); outline: as §3
CCRF-CEM = experiment: Cytotoxicity against human CCRF-CEM cells after 48 hrs by SRB assay; settings: for TGI: read-out: pTGI (converted); outline: as §2
OVCAR-3 = experiment: Cytotoxicity against human OVCAR3 cells after 48 hrs by SRB assay; settings: OVCAR-3, 48 h; for TGI: read-out: pTGI (converted); outline: as §3
MOLT-4 = experiment: Cytotoxicity against human MOLT4 cells after 48 hrs by SRB assay; settings: MOLT-4, 48 h; for TGI: read-out: pTGI (converted); outline: as §3
HOP-92 = experiment: Cytotoxicity against human HOP92 cells after 48 hrs by SRB assay; settings: HOP-92, 48 h
Outline: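 NCI 60-line five-dose screen. Cells are grown in RPMI 1640 with 5% FBS and 2 mM glutamine, plated at 5000–40,000 cells/well, and preincubated 24 h at 37 °C in 5% CO2. Compound is dissolved in DMSO and given at five concentrations (10-fold or ½-log dilutions) for 48 h. Cells are TCA-fixed (HL-60(TB), suspension: 16% final; HOP92, adherent: 10% final), SRB-stained and read at 515 nm. GI50 comes from [(Ti−Tz)/(C−Tz)]×100 = 50.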

RXF 393 = experiment: Cytotoxicity against human RXF393 cells after 48 hrs by SRB assay; settings: RXF 393, 48 h; for TGI: read-out: pTGI (converted); outline: as §3
MDA-MB-435 = experiment: Cytotoxicity against human MDA-MB-435 cells after 48 hrs by SRB assay; settings: MDA-MB-435, 48 h; for TGI: read-out: pTGI (converted); outline: as §2
SNB-19 = experiment: Cytotoxicity against human SNB19 cells after 48 hrs by SRB assay; settings: SNB-19, 48 h; for TGI: read-out: pTGI (converted); outline: as §3
SW-620 = experiment: Cytotoxicity against human SW620 cells after 48 hrs by SRB assay; settings: SW-620, 48 h; for TGI: read-out: pTGI (converted); outline: as §1
UO-31 = experiment: Cytotoxicity against human UO31 cells after 48 hrs by SRB assay; settings: UO-31, 48 h; for TGI: read-out: pTGI (converted); outline: as §1
Hs-578T = experiment: Cytotoxicity against human Hs578T cells after 48 hrs by SRB assay; settings: for TGI: read-out: pTGI (converted); outline: as §2
MDA-MB-468 = experiment: Cytotoxicity against human MDA-MB-468 cells after 48 hrs by SRB assay; settings: MDA-MB-468, 48 h; for TGI: read-out: pTGI (converted); outline: as §3
SNB-75 = experiment: Cytotoxicity against human SNB75 cells after 48 hrs by SRB assay; settings: SNB-75, 48 h; for TGI: read-out: pTGI (converted); outline: as §3
T47D = experiment: Cytotoxicity against human T47D cells after 48 hrs by SRB assay; settings: for TGI: read-out: pTGI (converted); outline: as §1
HOP-62 = experiment: Cytotoxicity against human HOP62 cells after 48 hrs by SRB assay; settings: HOP-62, 48 h; for TGI: read-out: pTGI (converted); outline: as §2
TK-10 = experiment: Cytotoxicity against human TK10 cells after 48 hrs by SRB assay; settings: TK-10, 48 h; for TGI: read-out: pTGI (converted); outline: as §1
MCF7 = experiment: Cytotoxicity against human MCF7 cells after 48 hrs by SRB assay; settings: MCF7, 48 h; for TGI: read-out: pTGI (converted); outline: as §2
OVCAR-5 = experiment: Cytotoxicity against human OVCAR5 cells after 48 hrs by SRB assay; settings: OVCAR-5, 48 h; for TGI: read-out: pTGI (converted); outline: as §3

## CSC1=Nc2c(c(C)c(-c3ccccc3)n2CCCN2CCCCC2)C2=NC(=O)CC(C)N12 (stereo not drawn)
UACC-62
  GI50: 2.82 µM
  LC50: 38 µM
  TGI: 14.1 µM
MDA-MB-231
  GI50: 1.82 µM
  LC50: > 100 µM
  TGI: 9.55 µM
ACHN
  GI50: 3.02 µM
  CC50: > 100 µM
  TGI: 22.4 µM
U-251
  GI50: 2.45 µM
  LC50: 33.9 µM
  TGI: 11.2 µM
SK-MEL-5
  GI50: 2 µM
  LC50: 14.8 µM
  TGI: 4.9 µM
DU-145
  GI50: 3.39 µM
  LC50: > 100 µM
  TGI: 27.5 µM
NCI-H23
  GI50: 2.95 µM
  LC50: > 100 µM
  TGI: > 100 µM
NCI-H460
  GI50: 3.24 µM
  LC50: 67.6 µM
  TGI: 12 µM
CCRF-CEM
  GI50: 2.69 µM
  LC50: > 100 µM
  TGI: 12 µM
OVCAR-3
  GI50: 2.4 µM
  LC50: 53.7 µM
  TGI: 8.51 µM
MOLT-4
  GI50: 2 µM
  LC50: 20.4 µM
  TGI: 5.13 µM
HOP-92
  LC50: > 100 µM
RXF 393
  GI50: 1.51 µM
  LC50: 25.1 µM
  TGI: 4.68 µM
MDA-MB-435
  GI50: 2.88 µM
  LC50: 58.9 µM
  TGI: 10.5 µM
SNB-19
  GI50: 2.95 µM
  LC50: > 100 µM
  TGI: > 100 µM
SW-620
  GI50: 2.4 µM
  LC50: 32.4 µM
  TGI: 10.5 µM
UO-31
  GI50: 5.01 µM
  LC50: 75.9 µM
  TGI: 24 µM
Hs-578T
  GI50: 2.29 µM
  LC50: 97.7 µM
  TGI: 7.94 µM
MDA-MB-468
  GI50: 2.69 µM
  LC50: > 100 µM
  TGI: 10 µM
SNB-75
  GI50: 2.69 µM
  LC50: > 100 µM
  TGI: 21.9 µM
T47D
  GI50: 2 µM
  LC50: > 100 µM
  TGI: 7.59 µM
HOP-62
  GI50: 3.16 µM
  LC50: > 100 µM
  TGI: 26.3 µM
TK-10
  GI50: 2.88 µM
  LC50: > 100 µM
  TGI: 9.33 µM
MCF7
  GI50: 2.88 µM
  LC50: 61.7 µM
  TGI: 11.2 µM
OVCAR-5
  GI50: 19.1 µM
  LC50: > 100 µM
  TGI: > 100 µM

## CSC1=Nc2c(c(C)c(-c3ccccc3)n2CCCCl)C2=NC(=O)CN12
UACC-62
  GI50: 2.09 µM
  LC50: 38 µM
  TGI: 11.5 µM
MDA-MB-231
  GI50: 5.62 µM
  LC50: 77.6 µM
  TGI: 24 µM
ACHN
  GI50: 9.55 µM
  CC50: > 100 µM
  TGI: 38 µM
U-251
  GI50: 3.89 µM
  LC50: 53.7 µM
  TGI: 16.2 µM
SK-MEL-5
  GI50: 3.47 µM
  LC50: 38 µM
  TGI: 14.1 µM
DU-145
  GI50: 11.5 µM
  LC50: 61.7 µM
  TGI: 26.9 µM
NCI-H23
  GI50: 8.32 µM
  LC50: > 100 µM
  TGI: 46.8 µM
NCI-H460
  GI50: 3.72 µM
  LC50: 56.2 µM
  TGI: 15.1 µM
CCRF-CEM
  GI50: 5.13 µM
  LC50: > 100 µM
  TGI: > 100 µM
OVCAR-3
  GI50: 8.32 µM
  LC50: > 100 µM
  TGI: 36.3 µM
MOLT-4
  GI50: 3.89 µM
  LC50: > 100 µM
  TGI: > 100 µM
HOP-92
  GI50: 11.5 µM
  LC50: > 100 µM
HOP-92; read-out: pTGI (converted)
  TGI: 37.2 µM
RXF 393
  GI50: 11.2 µM
  LC50: 79.4 µM
  TGI: 29.5 µM
MDA-MB-435
  GI50: 2.04 µM
  LC50: 17.4 µM
  TGI: 4.68 µM
SNB-19
  GI50: 3.98 µM
  LC50: 45.7 µM
  TGI: 17.8 µM
SW-620
  GI50: 4.79 µM
  LC50: > 100 µM
  TGI: 53.7 µM
UO-31
  GI50: 10.5 µM
  LC50: 77.6 µM
  TGI: 28.8 µM
Hs-578T
  GI50: 6.31 µM
  LC50: > 100 µM
  TGI: 34.7 µM
MDA-MB-468
  GI50: 3.16 µM
  LC50: 60.3 µM
  TGI: 13.2 µM
SNB-75
  GI50: 2.82 µM
  LC50: 67.6 µM
  TGI: 11.7 µM
T47D
  GI50: 2.63 µM
  LC50: 95.5 µM
  TGI: 11 µM
HOP-62
  GI50: 11 µM
  LC50: > 100 µM
  TGI: 63.1 µM
TK-10
  GI50: 8.51 µM
  LC50: > 100 µM
  TGI: 77.6 µM
MCF7
  GI50: 3.39 µM
  LC50: 77.6 µM
  TGI: 16.6 µM
OVCAR-5
  GI50: 11.5 µM
  LC50: > 100 µM
  TGI: 38 µM
